For 35 compounds, IC50 and residual activity results are on record in ChEMBL document CHEMBL4406829, “Synthesis and in vitro evaluation of piperazinyl-ureido sulfamates as steroid sulfatase inhibitors” (Eur J Med Chem, 2019).

Experiment [1] concerns the target T1, Steryl-sulfatase (Homo sapiens, UniProt P08842).
T1 sequence (P08842 whole entry): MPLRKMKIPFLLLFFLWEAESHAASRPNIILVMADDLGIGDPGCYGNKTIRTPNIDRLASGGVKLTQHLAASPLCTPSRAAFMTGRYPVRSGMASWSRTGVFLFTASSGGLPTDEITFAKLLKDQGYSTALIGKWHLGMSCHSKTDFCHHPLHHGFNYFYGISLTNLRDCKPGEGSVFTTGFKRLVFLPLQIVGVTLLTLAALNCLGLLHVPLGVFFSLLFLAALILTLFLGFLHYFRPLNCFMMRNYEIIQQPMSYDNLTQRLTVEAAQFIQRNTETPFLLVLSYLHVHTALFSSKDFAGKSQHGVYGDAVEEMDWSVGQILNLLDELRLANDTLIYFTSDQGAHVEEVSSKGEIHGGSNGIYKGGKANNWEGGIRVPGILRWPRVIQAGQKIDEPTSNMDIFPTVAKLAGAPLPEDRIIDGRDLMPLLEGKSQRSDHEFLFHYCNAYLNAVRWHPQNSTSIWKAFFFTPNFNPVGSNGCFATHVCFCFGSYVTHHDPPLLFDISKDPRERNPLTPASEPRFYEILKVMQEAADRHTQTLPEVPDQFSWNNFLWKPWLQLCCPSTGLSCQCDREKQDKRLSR
Put plainly: Inhibition of steroid sulfatase in human JEG3 cell using [3H] E1S as substrate after 1 hr by scintillation spectrometry analysis. An outline of the steps:
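JEG-3 (human placental choriocarcinoma) lysate at 125 μg protein/mL incubated 1 h with inhibitor (0.001–10 μM) and [3H]E1S adjusted to 20 μM with unlabelled E1S. Estrone product was extracted with toluene, and [14C]E1 was used to correct for losses. Read-out was 3H/14C scintillation counting. IC50 from activity with and without inhibitor; mean ± S.D., n = 3.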

Experiment [2] addresses T2, Steryl-sulfatase (Homo sapiens) (UniProt P08842).
T2 sequence (whole entry): T1 sequence (P08842 whole entry)
Put plainly: Inhibition of steroid sulfatase in human JEG3 cell lysates assessed as residual activity at 10 uM using [3H] E1S as substrate after 1 hr by scintillation spectrometry analysis relative to control; values are per cent of control. Particulars: Lysate.

Usually IC50 stands for the point on the concentration scale where inhibition reaches its midpoint. A high value points to weaker potency. By residual activity is commonly meant the signal under treatment as a percentage of the control signal. In the case of `CCCCCCCCN1CCN(C(=O)Nc2ccc(OS(N)(=O)=O)c(F)c2)CC1`, the IC50 in experiment [1] is 8.8 nM. The residual activity in experiment [2] was determined as 11.4%. For the compound `CCCCCCCCN1CCN(C(=O)Nc2ccc(OS(N)(=O)=O)cc2Cl)CC1`, in experiment [2], the residual activity was 71.6%. Still for that read-out and setting: under `COc1ccc(-c2ccnc(N3CCN(C(=O)Nc4ccc(OS(N)(=O)=O)cc4)CC3)n2)cc1` stands 7.9%; under `COc1ccc(N2CCN(C(=O)Nc3ccc(OS(N)(=O)=O)cc3)CC2)cc1`, 37%; under `Cc1cccc(-c2ccnc(N3CCN(C(=O)Nc4ccc(OS(N)(=O)=O)cc4)CC3)n2)c1`, 26.7%. Take `CCCCCCCCCCN1CCN(C(=O)Nc2ccc(OS(N)(=O)=O)cc2F)CC1`: in experiment [2], the residual activity worked out at 7.8%. Turning to `COc1ccc(-c2ccnc(N3CCN(C(=O)Nc4ccc(OS(N)(=O)=O)cc4)CC3)n2)cc1OC`, the residual activity in experiment [2] was 60.7%. On the same count and under the same terms, to `Cc1cccc(N2CCN(C(=O)Nc3ccc(OS(N)(=O)=O)cc3)CC2)c1` belongs 10.4%. The compound `Cc1cccc(N2CCN(C(=O)Nc3ccc(OS(N)(=O)=O)cc3)CC2)c1C` registered an IC50 in experiment [1] of 66 nM. Besides, the residual activity in experiment [2] was 5.9%.

As to `NS(=O)(=O)Oc1ccc(NC(=O)N2CCN(c3ccc(Cl)cc3)CC2)cc1Cl`, in experiment [2], the residual activity stood at 110%. Regarding `Cc1ccccc1N1CCN(C(=O)Nc2ccc(OS(N)(=O)=O)cc2)CC1`, in experiment [2], the residual activity worked out at 47.9%. As for `Cc1cccc(N2CCN(C(=O)Nc3ccc(OS(N)(=O)=O)cc3F)CC2)c1C`, in experiment [2], the residual activity is 109%. Still for that read-out and setting: under `NS(=O)(=O)Oc1ccc(NC(=O)N2CCN(c3nccc(-c4cccc(Br)c4)n3)CC2)cc1` stands 39.4%; under `NS(=O)(=O)Oc1ccc(NC(=O)N2CCN(c3ccccc3)CC2)cc1`, 16.9%. Still for that read-out and setting: under `COc1cc(-c2ccnc(N3CCN(C(=O)Nc4ccc(OS(N)(=O)=O)cc4)CC3)n2)cc(OC)c1OC` stands 19%; under `NS(=O)(=O)Oc1ccc(NC(=O)N2CCN(c3ccc(F)cc3)CC2)cc1`, 93.5%. Compound `CCCCCCCN1CCN(C(=O)Nc2ccc(OS(N)(=O)=O)cc2)CC1` registered an IC50 in experiment [1] of 1690 nM. In experiment [2], the residual activity turned out to be 27.7%. The like results for `NS(=O)(=O)Oc1ccc(NC(=O)N2CCN(c3ccc(Cl)cc3)CC2)cc1` were, in that order, 94 nM and 14.9%. The like results for `NS(=O)(=O)Oc1ccc(NC(=O)N2CCN(c3ccc(Cl)c(Cl)c3)CC2)cc1` were, in that order, 1230 nM and 23%. `CCCCCCCCN1CCN(C(=O)Nc2ccc(OS(N)(=O)=O)cc2F)CC1`: in experiment [2], the residual activity is 29.6%. On the same count and under the same terms, under `NS(=O)(=O)Oc1ccc(NC(=O)N2CCN(c3ccc(Cl)cc3)CC2)c(F)c1` stands 108%. Still for that read-out and setting: under `CCCCCCCCCCN1CCN(C(=O)Nc2ccc(OS(N)(=O)=O)c(F)c2)CC1` stands 15.2%. As to `COc1cccc(N2CCN(C(=O)Nc3ccc(OS(N)(=O)=O)cc3)CC2)c1`, the residual activity in experiment [2] is 26.3%. `NS(=O)(=O)Oc1ccc(NC(=O)N2CCN(c3nccc(-c4cc5ccccc5o4)n3)CC2)cc1` displayed a concentration for half-maximal inhibition (IC50) in experiment [1] of 139 nM. In addition, in experiment [2], the residual activity worked out at 4.7%. For `CCCCCCCCCCN1CCN(C(=O)Nc2ccc(OS(N)(=O)=O)cc2)CC1`, 33.2 nM corresponded to half-maximal inhibition in experiment [1] (IC50). Further, the residual activity in experiment [2] worked out at 3.5%. As to `CCCCCCCCCCN1CCN(C(=O)Nc2ccc(OS(N)(=O)=O)c(Cl)c2)CC1`, the residual activity in experiment [2] worked out at 25.4%. As for `NS(=O)(=O)Oc1ccc(NC(=O)N2CCN(Cc3ccccc3)CC2)cc1`, the residual activity in experiment [2] was found to be 18.7%. On the same count and under the same terms, under `CCCCCCCCCCN1CCN(C(=O)Nc2ccc(OS(N)(=O)=O)cc2Cl)CC1` stands 102%.

Compound `CCCCCCCCN1CCN(C(=O)Nc2ccc(OS(N)(=O)=O)cc2)CC1` yielded a half-inhibitory concentration (IC50) in experiment [1] of 43.7 nM. In addition, the residual activity in experiment [2] came out at 12.4%. For the compound `NS(=O)(=O)Oc1ccc(NC(=O)N2CCN(c3nccc(-c4ccccc4)n3)CC2)cc1`, the residual activity in experiment [2] is 65.9%.

The compound `CCCCCCCCN1CCN(C(=O)Nc2ccc(OS(N)(=O)=O)c(Cl)c2)CC1` showed an IC50 in experiment [1] of 18.9 nM. Further, the residual activity in experiment [2] turned out to be 13.9%. Regarding `NS(=O)(=O)Oc1ccc(NC(=O)N2CCN(Cc3cc4ccccc4o3)CC2)cc1`, the residual activity in experiment [2] came to 20.2%.

In experiment [1], `Cc1cccc(N2CCN(C(=O)Nc3ccc(OS(N)(=O)=O)c(Cl)c3)CC2)c1C` had an IC50 of 17 nM. In experiment [2], the residual activity worked out at 15.1%.

In the case of `NS(=O)(=O)Oc1ccc(NC(=O)N2CCN(c3nccc(-c4cccc(C(F)(F)F)c4)n3)CC2)cc1`, in experiment [2], the residual activity was 44.3%. Consider `NS(=O)(=O)Oc1ccc(NC(=O)N2CCN(c3ccc(Cl)cc3)CC2)cc1F`, for which half-maximal inhibition in experiment [1] (IC50) was put at 5.1 nM. Besides, in experiment [2], the residual activity turned out to be 7.1%.
